How the values were obtained:
B16 [1] = test: Tumor Growth Inhibitory effect (TGIR) on mice subcutaneously inoculated with B16 cells (compound plus MMC); format: functional, Mus musculus; set-up: concentration or dose not given beside the values
In short: (§1)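 Groups of six female BDF1 mice received B16 melanoma (1 × 10^6 cells/mouse) s.c. on day 0. AGL analogues were given i.v. at 100 μg/kg on days 1, 5 and 9, and MMC at 5 mg/kg i.p. on day 1; controls were untreated. Tumor volume (length × width × height/2, by callipers) was read on days 8, 12, 16 and 20. TGIR = [1 − mean test volume/mean control volume] × 100, and the maximum value is reported.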

Mus musculus [2] = species on record: Mus musculus; test: Lymphocyte Proliferation Stimulatory effect was tested on mouse spleen cells and evaluated for at 6 h [3H]TdR (tritium-thymidine) pulse and uptake into cells at 1 ng/mL; format: functional
In short: (§2)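 BALB/c spleen cells (2 × 10^5 cells/well, no stimulator cells) were cultured in 10% FCS RPMI 1640 with compound at 37 °C in 5% CO2 for 2–3 days. A 6 h [3H]TdR pulse followed, and uptake was counted by liquid scintillation. Run in triplicate.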

B16 [3] = test: Tumor Growth Inhibitory effect (TGIR) on mice subcutaneously inoculated with B16 cells (compound alone (single)); format: functional, Mus musculus; set-up: concentration or dose not given beside the values; in short: as §1
Mus musculus [4] = species on record: Mus musculus; test: Lymphocyte Proliferation Stimulatory effect was tested on mouse spleen cells and evaluated for at 6 h [3H]TdR (tritium-thymidine) pulse and uptake into cells at 100 ng/mL; format: functional; in short: as §2
B16 [5] = test: Tumor Growth Inhibitory effect (TGIR) on mice subcutaneously inoculated with B16 cells (chemotherapeutic agent, mitomycin C (MMC)); format: functional, Mus musculus; set-up: concentration or dose not given beside the values; in short: as §1
Mus musculus [6] = species on record: Mus musculus; test: Lymphocyte Proliferation Stimulatory effect was tested on mouse spleen cells and evaluated for at 6 h [3H]TdR (tritium-thymidine) pulse and uptake into cells at 10 ng/mL; format: functional; in short: as §2
Mus musculus [7] = species on record: Mus musculus; test: Lymphocyte Proliferation Stimulatory effect on mouse spleen cell at a concentration of 100n g/mL; format: functional; in short: as §2
Mus musculus [8] = species on record: Mus musculus; test: Lymphocyte Proliferation Stimulatory effect on allogenic MLR at a concentration of 10 ng/mL; format: functional
In short: (§3)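 Responders were BALB/c spleen cells and stimulators were C57BL/6 spleen cells pretreated with MMC (50 μg/mL, 30 min). Both were plated at 1 × 10^5 cells in 10% FCS RPMI 1640, with compounds added at plating. Culture was at 37 °C in 5% CO2 for 2–3 days, then a 6 h [3H]TdR pulse with scintillation counting. Run in triplicate.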

Mus musculus [9] = species on record: Mus musculus; test: Lymphocyte Proliferation Stimulatory effect on mouse spleen cell at a concentration of 1 ng/mL; format: functional; in short: as §2
Mus musculus [10] = species on record: Mus musculus; test: Lymphocyte Proliferation Stimulatory effect on allogenic MLR at a concentration of 1 ng/mL; format: functional; in short: as §3
Mus musculus [11] = species on record: Mus musculus; test: Lymphocyte Proliferation Stimulatory effect on allogenic MLR at a concentration of 100n g/mL; format: functional; in short: as §3
Mus musculus [12] = species on record: Mus musculus; test: Lymphocyte Proliferation Stimulatory effect on mouse spleen cell at a concentration of 10 ng/mL; format: functional; in short: as §2
Homo sapiens [13] = species on record: Homo sapiens; test: Lymphocyte Proliferation Stimulatory effect on human umbilical cord blood at 100 ng/mL and measured for [3H]TdR (tritium-thymidine) uptake (percent of control); format: functional
In short: (§4)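 Mononuclear cells were isolated from human peripheral blood or umbilical cord blood and plated at 1 × 10^5 cells/well in RPMI 1640 with 10% autologous plasma, with compound. After 4 days of incubation, a 6 h [3H]TdR pulse was given and uptake was counted by scintillation. Run in triplicate.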

Homo sapiens [14] = species on record: Homo sapiens; test: Lymphocyte Proliferation Stimulatory effect on human umbilical cord blood at 10 ng/mL and measured for [3H]TdR (tritium-thymidine) uptake (percent of control); format: functional; in short: as §4
Homo sapiens [15] = species on record: Homo sapiens; test: Lymphocyte Proliferation Stimulatory effect on human umbilical cord blood at 1 ng/mL and measured for [3H]TdR (tritium-thymidine) uptake (percent of control); format: functional; in short: as §4

| Structure (SMILES) | Control (B16 [1]) [%] | Control (Mus musculus [2]) [%] | Control (B16 [3]) [%] | Control (Mus musculus [4]) [%] | Tumor growth inhibition ratio (max TGIR) (B16 [5]) [%] | Control (Mus musculus [6]) [%] | [3H] TdR uptake (Mus musculus [7]) [c.p.m.] | [3H] TdR uptake (Mus musculus [8]) [c.p.m.] | [3H] TdR uptake (Mus musculus [9]) [c.p.m.] | [3H] TdR uptake (Mus musculus [10]) [c.p.m.] | [3H] TdR uptake (Mus musculus [11]) [c.p.m.] | [3H] TdR uptake (Mus musculus [12]) [c.p.m.] | Control (Homo sapiens [13]) [%] | Control (Homo sapiens [14]) [%] | Control (Homo sapiens [15]) [%] |
| --- | --- | --- | --- | --- | --- | --- | --- | --- | --- | --- | --- | --- | --- | --- | --- |
| CCCCCCCCCCCCCCCCCCCCCCCC(=O)N[C@H](CCCCCCCCCCCCCCCC)CO[C@H]1O[C@@H](CO)[C@H](O)[C@H](O)[C@@H]1O | 91.4 | 90 | 40.7 | 147 | 80 | 100 |  |  |  |  |  |  |  |  |  |
| CCCCCCCCCCCCCCCCCCCCCC[C@@H](O)C(=O)N[C@@H](CO[C@H]1O[C@@H](CO)[C@H](O)[C@H](O)[C@@H]1O)[C@H](O)[C@H](O)CCCCCCCCCCC | 77.4 | 330 | 94.1 | 838 | 46.5 | 676 |  |  |  |  |  |  |  |  |  |
| CCCCCCCCCCCCCCCCCCCC(=O)N[C@@H](CO[C@H]1O[C@@H](CO)[C@H](O)[C@H](O)[C@@H]1O)[C@H](O)CCCCCCCCCCCCCCC | 90.4 | 177 | 53.1 | 1009 | 39.4 | 791 |  |  |  |  |  |  |  |  |  |
| CCCCCCCCCCCCCCCCCCCCCCCC(=O)N[C@@H](CO[C@H]1O[C@@H](CO)[C@H](O)[C@H](O)[C@@H]1O)[C@H](O)[C@H](O)CCCCCCCCCCCCCC | 90.8 | 198 | 65 | 790 | 64.8 | 642 |  |  |  |  |  |  |  |  |  |
| CCCCCCCCCCCCCCC[C@@H](O)[C@H](CO[C@H]1O[C@@H](CO)[C@H](O)[C@H](O)[C@@H]1O)NC(=O)CCCCCCCCCCCCC | 84.4 | 249 | 54.2 | 1664 | 64.1 | 1010 |  |  |  |  |  |  |  |  |  |
| CCCCCCCCCCCCCCCCCCCCCC[C@@H](O)C(=O)N[C@@H](CO[C@H]1O[C@@H](CO)[C@H](O)[C@H](O)[C@@H]1O)[C@H](O)[C@H](O)CCCCCCCCCCCC(C)C (stereo in doubt; form 1) | 94.6 | 282 | 86.8 | 879 | 61.5 | 524 | 23968 | 38668 | 7935 | 29143 | 31219 | 20746 |  |  |  |
| CCCCCCCCCCCCCCCCCCCCCC(=O)N[C@@H](CO[C@H]1O[C@@H](CO)[C@H](O)[C@H](O)[C@@H]1O)[C@H](O)CCCCCCCCCCCCCCC | 85 | 378 | 56.9 | 875 | 39.4 | 992 |  |  |  |  |  |  |  |  |  |
| CCCCCCCCCCCCCCCCCCCCCC[C@@H](O)C(=O)N[C@@H](CO[C@H]1O[C@@H](CO)[C@H](O)[C@H](O)[C@@H]1O)[C@H](O)[C@H](O)CCCCCCCCCCCC(C)C (stereo in doubt; form 2) |  |  |  |  |  |  | 24264 | 36713 | 8230 | 36022 | 32240 | 19985 |  |  |  |
| CCCCCCCCCCCCCCCCCCCCCC[C@@H](O)C(=O)N[C@@H](CO[C@H]1O[C@@H](CO)[C@H](O)[C@H](O)[C@@H]1O)[C@H](O)[C@H](O)CCCCCCCCCCCCC | 90.6 | 520 | 82.4 | 1202 | 61.5 | 1491 |  |  |  |  |  |  |  |  |  |
| CCCCCCCCCCCCCCCCCCCCCCCC(=O)N[C@@H](CO[C@H]1O[C@@H](CO)[C@H](O)[C@H](O)[C@@H]1O)[C@H](O)CCCCCCCCCCCCCCC | 99.1 | 1115 | 68.9 | 1494 | 64 | 1432 |  |  |  |  |  |  |  |  |  |
| CCCCCCCCCCCCCCCCCCCCCC[C@@H](O)C(=O)N[C@@H](CO[C@H]1O[C@@H](CO)[C@H](O)[C@H](O)[C@@H]1O)[C@H](O)CCCCCCCCCCCCCCC | 98.5 | 397 | 81.3 | 872 | 70.7 | 898 |  |  |  |  |  |  |  |  |  |
| CCCCCCCCCCCCCCCCCCCCCCCC[C@@H](O)C(=O)N[C@@H](CO[C@H]1O[C@@H](CO)[C@H](O)[C@H](O)[C@@H]1O)[C@H](O)[C@H](O)CCCCCCCCCCCCCCC | 97.1 | 221 | 72.3 | 673 | 87.3 | 488 |  |  |  |  |  |  |  |  |  |
| CCCCCCCCCCCCCCCCCCCCCC[C@@H](O)C(=O)N[C@@H](CO[C@H]1O[C@@H](CO)[C@H](O)[C@H](O)[C@@H]1O)[C@H](O)[C@H](O)CCCCCCCCCCCCCC | 91.9 | 1060 | 57.9 | 1552 | 64 | 1405 |  |  |  |  |  |  |  |  |  |
| CCCCCCCCCCCCCCCCCC(=O)N[C@@H](CO[C@H]1O[C@@H](CO)[C@H](O)[C@H](O)[C@@H]1O)[C@H](O)CCCCCCCCCCCCCCC | 80.3 | 155 | 78.1 | 645 | 64.1 | 383 |  |  |  |  |  |  |  |  |  |
| CCCCCCCCCCCCCCCCCCCCCCCC[C@@H](O)C(=O)N[C@@H](CO[C@H]1O[C@@H](CO)[C@H](O)[C@H](O)[C@@H]1O)[C@H](O)[C@H](O)CCCCCCCCCCCCCCCC | 94.3 | 153 | 92.8 | 481 | 87.3 | 482 |  |  |  |  |  |  |  |  |  |
| CCCCCCCCCCCCCCCCCCCCCCCC[C@@H](O)C(=O)N[C@@H](CO[C@H]1O[C@@H](CO)[C@H](O)[C@H](O)[C@@H]1O)[C@H](O)CCCCCCCCCCCCCCC |  |  |  |  |  |  |  |  |  |  |  |  | 362 | 238 | 210 |
| CCCCCCCCCCCCCCCCCCCCCC[C@@H](O)C(=O)N[C@@H](CO[C@H]1O[C@@H](CO)[C@H](O)[C@H](O)[C@@H]1O)[C@H](O)[C@H](O)CCCCCCC | 85.1 | 196 | 46.2 | 936 | 46.5 | 541 |  |  |  |  |  |  |  |  |  |

— ChEMBL document CHEMBL1128398, “Structure-activity relationship of alpha-galactosylceramides against B16-bearing mice” (1995)
